From ChEMBL document CHEMBL1134473, “Synthesis and biological evaluation of pyrrolinic isosteres of rilmenidine. Discovery of cis-/trans-dicyclopropylmethyl-(4,5-dimethyl-4,5-dihydro-3H-pyrrol-2-yl)-amine (LNP 509), an I1 imidazoline receptor selective ligand with hypotensive activity” (J Med Chem, 2001)

Assay: Displacement of [3H]RX-821002 from alpha-2 adrenergic receptor of calf frontal cortex membranes
Type: tissue-based, Bos taurus
Summary of the method: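 Calf frontal cortex membranes (0.5 mg protein/mL) incubated 60 min at 25 °C with 0.8 nM [3H]RX821002 plus 0.3 µM 5HT to mask 5HT1A sites, in 50 mM sodium phosphate pH 7.4, drug 10^-9 to 10^-4 M. Nonspecific binding with 10 µM phentolamine. Bound ligand separated by GF/C filtration and counted. Three experiments in triplicate; Ki by Cheng-Prusoff.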

CC1CN=C(NC(C2CC2)C2CC2)C1 (stereo not drawn)
Log Ki: > -5

C1CN=C(NC(C2CC2)C2CC2)C1
Log Ki: > -5

CC1CCN=C1NC(C1CC1)C1CC1 (stereo not drawn)
Log Ki: > -5

C1CCC2N=C(NC(C3CC3)C3CC3)CC2C1 (stereo not drawn)
Log Ki: > -5

C1COC(NC(C2CC2)C2CC2)=N1 [RILMENIDINE]
Log Ki: -7.25

CC1CCC(NC(C2CC2)C2CC2)=N1 (stereo not drawn)
Log Ki: > -5

CCC1CCC(NC(C2CC2)C2CC2)=N1 (stereo not drawn)
Log Ki: > -5

CC1CC(NC(C2CC2)C2CC2)=NC1C (mixture of isomers)
Log Ki: > -5
